pIC50: −log10 of the molar value.
Assays:
[1] = tested on: Mus musculus; test: Volume of distribution at steady state in C57BL/6 mouse at 15 mg/kg, iv after 8 hrs by LC-MS/MS analysis; format: ADME, organism-based; conditions: in vivo
Procedure, shortened: (§1)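 Female C57BL/6 mice dosed iv at 15 mg/kg or orally at 30 mg/kg in 25% DMSO/25% PEG-400/50% PBS (v/v). Serial 50 μL blood samples collected over 24 h (8 h in one experiment), spun to plasma; concentrations by validated LC-MS/MS in positive-ion MRM mode; parameters from noncompartmental analysis.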

[2] = tested on: Mus musculus; test: Cmax in C57BL/6 mouse plasma at 30 mg/kg, po after 8 hrs by LC-MS/MS analysis; format: ADME, organism-based; parameters: dose 30 mg/kg, route oral; conditions: in vivo; procedure, shortened: as §1
[3] = tested on: Mus musculus; test: Half life in C57BL/6 mouse at 15 mg/kg, iv after 8 hrs by LC-MS/MS analysis; format: ADME, organism-based; conditions: in vivo; procedure, shortened: as §1
[4] = Growth inhibition of MLL-AF9 transformed mouse bone marrow cells after 7 days by MTT assay; format: functional; conditions: Bone marrow cell, 168 h
[5] = target: Menin/Histone-lysine N-methyltransferase MLL (Homo sapiens, UniProt O00255); test: Inhibition of menin-MLL interaction (unknown origin) after 1 hr by fluorescence polarization assay; format: protein assay
Menin/Histone-lysine N-methyltransferase MLL, sequence (O00255 whole entry): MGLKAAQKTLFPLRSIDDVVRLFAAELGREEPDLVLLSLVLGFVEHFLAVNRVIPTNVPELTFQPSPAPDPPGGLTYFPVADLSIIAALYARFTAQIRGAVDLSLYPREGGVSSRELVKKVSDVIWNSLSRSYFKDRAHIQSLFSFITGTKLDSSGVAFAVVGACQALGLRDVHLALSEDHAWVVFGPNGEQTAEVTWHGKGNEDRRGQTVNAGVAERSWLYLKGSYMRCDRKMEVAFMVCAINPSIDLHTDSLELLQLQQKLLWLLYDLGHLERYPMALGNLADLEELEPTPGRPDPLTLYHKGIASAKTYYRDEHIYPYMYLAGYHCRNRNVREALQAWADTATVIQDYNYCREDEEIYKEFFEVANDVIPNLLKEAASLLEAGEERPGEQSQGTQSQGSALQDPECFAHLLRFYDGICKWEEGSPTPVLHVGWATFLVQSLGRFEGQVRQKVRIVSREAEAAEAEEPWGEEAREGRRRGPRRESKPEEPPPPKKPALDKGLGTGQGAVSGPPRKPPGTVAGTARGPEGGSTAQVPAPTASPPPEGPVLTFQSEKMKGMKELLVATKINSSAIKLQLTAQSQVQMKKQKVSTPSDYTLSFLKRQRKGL
Menin/Histone-lysine N-methyltransferase MLL, sequence (Q03164 1-2718 partner limits assumed): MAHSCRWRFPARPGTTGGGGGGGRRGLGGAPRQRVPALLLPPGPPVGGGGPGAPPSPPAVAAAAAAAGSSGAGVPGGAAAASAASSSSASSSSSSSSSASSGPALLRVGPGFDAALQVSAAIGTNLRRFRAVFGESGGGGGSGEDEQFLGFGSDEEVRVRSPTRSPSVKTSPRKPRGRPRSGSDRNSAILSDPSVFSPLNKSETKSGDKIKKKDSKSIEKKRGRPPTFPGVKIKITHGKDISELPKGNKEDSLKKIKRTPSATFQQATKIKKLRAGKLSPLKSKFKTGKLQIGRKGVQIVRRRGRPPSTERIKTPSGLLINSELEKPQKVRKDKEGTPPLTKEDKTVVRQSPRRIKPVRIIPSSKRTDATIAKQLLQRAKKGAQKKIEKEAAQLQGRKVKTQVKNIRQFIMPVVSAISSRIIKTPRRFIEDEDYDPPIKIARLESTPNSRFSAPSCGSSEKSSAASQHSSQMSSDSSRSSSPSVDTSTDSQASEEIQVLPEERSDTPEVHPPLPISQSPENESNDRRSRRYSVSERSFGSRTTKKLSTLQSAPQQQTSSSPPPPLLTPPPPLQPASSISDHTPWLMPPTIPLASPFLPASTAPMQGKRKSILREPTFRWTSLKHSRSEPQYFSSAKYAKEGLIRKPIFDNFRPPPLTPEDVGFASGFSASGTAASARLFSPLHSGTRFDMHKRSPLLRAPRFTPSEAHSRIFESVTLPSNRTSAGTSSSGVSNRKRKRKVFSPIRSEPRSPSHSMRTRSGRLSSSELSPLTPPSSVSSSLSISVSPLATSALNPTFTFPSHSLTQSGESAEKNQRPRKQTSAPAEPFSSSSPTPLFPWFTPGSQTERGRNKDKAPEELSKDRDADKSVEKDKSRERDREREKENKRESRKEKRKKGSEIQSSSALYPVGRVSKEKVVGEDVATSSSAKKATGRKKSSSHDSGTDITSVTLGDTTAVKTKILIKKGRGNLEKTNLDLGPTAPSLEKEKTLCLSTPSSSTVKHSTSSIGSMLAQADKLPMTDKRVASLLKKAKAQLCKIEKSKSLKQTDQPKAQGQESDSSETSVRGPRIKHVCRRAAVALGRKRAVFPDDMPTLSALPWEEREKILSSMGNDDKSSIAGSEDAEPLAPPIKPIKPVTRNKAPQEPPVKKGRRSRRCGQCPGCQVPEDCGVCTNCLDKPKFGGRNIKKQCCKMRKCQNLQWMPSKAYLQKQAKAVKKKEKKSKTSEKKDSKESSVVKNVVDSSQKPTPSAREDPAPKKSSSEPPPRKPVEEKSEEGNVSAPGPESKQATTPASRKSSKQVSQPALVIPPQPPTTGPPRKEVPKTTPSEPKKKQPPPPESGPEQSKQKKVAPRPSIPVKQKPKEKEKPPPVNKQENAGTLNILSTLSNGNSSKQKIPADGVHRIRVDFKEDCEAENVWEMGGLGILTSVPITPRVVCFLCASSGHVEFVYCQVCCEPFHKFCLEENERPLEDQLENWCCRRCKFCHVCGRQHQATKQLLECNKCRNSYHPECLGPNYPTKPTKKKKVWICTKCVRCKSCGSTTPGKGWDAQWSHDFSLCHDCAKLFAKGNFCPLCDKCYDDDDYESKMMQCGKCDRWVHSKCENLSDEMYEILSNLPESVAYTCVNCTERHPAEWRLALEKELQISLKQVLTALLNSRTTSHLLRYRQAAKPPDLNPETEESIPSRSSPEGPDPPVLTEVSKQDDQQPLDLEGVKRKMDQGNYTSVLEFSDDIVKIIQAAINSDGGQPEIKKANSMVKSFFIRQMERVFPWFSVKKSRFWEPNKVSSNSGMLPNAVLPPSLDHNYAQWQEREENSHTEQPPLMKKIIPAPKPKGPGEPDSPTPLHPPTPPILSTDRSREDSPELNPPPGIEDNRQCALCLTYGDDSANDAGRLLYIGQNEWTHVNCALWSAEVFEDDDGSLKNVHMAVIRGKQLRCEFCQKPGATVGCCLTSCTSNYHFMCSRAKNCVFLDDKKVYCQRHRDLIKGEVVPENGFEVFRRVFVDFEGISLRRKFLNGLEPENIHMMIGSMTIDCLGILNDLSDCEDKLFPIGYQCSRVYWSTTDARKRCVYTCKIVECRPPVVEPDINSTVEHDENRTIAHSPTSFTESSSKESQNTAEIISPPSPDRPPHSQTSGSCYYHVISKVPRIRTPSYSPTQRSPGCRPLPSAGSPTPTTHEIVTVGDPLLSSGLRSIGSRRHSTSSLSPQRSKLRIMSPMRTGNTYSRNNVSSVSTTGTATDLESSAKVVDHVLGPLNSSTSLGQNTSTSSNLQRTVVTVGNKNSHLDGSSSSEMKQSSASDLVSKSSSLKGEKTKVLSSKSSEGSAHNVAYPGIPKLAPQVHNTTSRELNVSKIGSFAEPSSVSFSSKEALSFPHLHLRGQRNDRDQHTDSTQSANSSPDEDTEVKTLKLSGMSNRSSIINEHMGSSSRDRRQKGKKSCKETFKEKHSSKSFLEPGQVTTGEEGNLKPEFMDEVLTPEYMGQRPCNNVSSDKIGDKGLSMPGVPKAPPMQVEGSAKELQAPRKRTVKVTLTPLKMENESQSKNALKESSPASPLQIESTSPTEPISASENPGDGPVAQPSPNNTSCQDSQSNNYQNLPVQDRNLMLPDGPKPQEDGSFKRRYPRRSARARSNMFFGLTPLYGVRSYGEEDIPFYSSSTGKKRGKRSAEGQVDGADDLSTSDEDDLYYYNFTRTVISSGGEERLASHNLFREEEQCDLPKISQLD
Menin/Histone-lysine N-methyltransferase MLL, sequence (Q03164 2719-3969 partner limits assumed): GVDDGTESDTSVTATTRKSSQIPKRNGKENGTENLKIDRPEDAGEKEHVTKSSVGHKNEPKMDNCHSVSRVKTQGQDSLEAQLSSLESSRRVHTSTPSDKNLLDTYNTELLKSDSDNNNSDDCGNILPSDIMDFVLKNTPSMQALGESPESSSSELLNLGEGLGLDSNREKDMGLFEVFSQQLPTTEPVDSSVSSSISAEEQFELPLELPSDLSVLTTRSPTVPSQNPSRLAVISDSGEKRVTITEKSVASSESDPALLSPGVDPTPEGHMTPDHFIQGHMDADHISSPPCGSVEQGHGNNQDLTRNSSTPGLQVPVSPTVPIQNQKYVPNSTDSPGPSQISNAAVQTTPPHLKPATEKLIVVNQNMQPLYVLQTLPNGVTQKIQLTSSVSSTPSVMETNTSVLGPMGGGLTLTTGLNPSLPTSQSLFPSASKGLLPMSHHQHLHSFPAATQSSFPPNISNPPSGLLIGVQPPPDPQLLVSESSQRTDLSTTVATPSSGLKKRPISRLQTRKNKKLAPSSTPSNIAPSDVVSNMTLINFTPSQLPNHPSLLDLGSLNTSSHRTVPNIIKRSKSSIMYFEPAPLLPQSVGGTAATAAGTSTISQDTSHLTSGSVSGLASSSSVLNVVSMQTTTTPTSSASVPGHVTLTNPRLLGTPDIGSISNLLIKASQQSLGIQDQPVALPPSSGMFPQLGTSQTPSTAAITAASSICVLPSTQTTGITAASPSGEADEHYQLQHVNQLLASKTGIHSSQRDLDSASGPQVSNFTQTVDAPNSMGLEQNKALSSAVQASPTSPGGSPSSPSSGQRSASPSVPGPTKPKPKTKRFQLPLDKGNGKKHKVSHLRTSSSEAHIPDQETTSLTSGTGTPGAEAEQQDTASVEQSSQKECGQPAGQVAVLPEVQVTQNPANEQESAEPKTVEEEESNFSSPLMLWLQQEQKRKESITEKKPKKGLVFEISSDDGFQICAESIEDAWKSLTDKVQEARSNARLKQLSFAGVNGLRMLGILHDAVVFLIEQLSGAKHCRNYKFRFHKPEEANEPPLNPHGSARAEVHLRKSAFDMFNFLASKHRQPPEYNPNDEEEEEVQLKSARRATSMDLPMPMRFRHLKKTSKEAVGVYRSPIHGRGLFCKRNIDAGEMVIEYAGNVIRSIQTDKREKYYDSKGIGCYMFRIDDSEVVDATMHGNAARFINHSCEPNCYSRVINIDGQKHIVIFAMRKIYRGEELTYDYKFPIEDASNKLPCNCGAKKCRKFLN

[6] = Clearance in C57BL/6 mouse at 15 mg/kg, iv after 8 hrs by LC-MS/MS analysis; format: ADME, organism-based; conditions: in vivo; procedure, shortened: as §1
[7] = tested on: Mus musculus; test: Tmax in C57BL/6 mouse plasma at 30 mg/kg, po after 8 hrs by LC-MS/MS analysis; format: ADME, organism-based; conditions: in vivo; procedure, shortened: as §1
[8] = tested on: Bone marrow cell; test: Selectivity index, ratio of GI50 for Hoxa9/Meis1 transformed mouse bone marrow cells to GI50 for MLL-AF9 transformed mouse bone marrow cells; format: functional
[9] = tested on: Mus musculus; test: AUC in C57BL/6 mouse at 15 mg/kg, iv after 8 hrs by LC-MS/MS analysis; format: ADME, organism-based; parameters: time < 8 hr, dose 15 mg/kg, route intravenous; conditions: in vivo; procedure, shortened: as §1
[10] = tested on: Mus musculus; test: Oral bioavailability in C57BL/6 mouse at 30 mg/kg after 8 hrs by LC-MS/MS analysis; format: ADME, organism-based; conditions: in vivo; procedure, shortened: as §1
[11] = Half life in CD-1 mouse liver microsomes at 1 uM after 3 to 60 mins by LC-MS/MS analysis; format: ADME
[12] = tested on: Mus musculus; test: AUC in C57BL/6 mouse at 30 mg/kg, po after 8 hrs by LC-MS/MS analysis; format: ADME, organism-based; parameters: dose 30 mg/kg, time < 8 hr, route oral; conditions: in vivo; procedure, shortened: as §1
[13] = Growth inhibition of Hoxa9/Meis1 transformed mouse bone marrow cells after 7 days by MTT assay; format: functional; conditions: Bone marrow cell, 168 h
[14] = Efflux ratio of apparent permeability from […] side in human Caco2 cells at 10 uM after 2 hrs by LC-MS/MS analysis; format: ADME, cell-based; conditions: caco-2, 2 h

| Vdss [1] [L/kg] | Cmax [2] [ng/mL] | t1/2 [3] [h] | pIC50 [5] | clearance [6] [mL/min/kg] | Tmax [7] [h] | AUC [9] [ng·h/mL] | F [10] [%] | t1/2 [11] [h] | AUC [12] [ng·h/mL] | Ratio [14] | Compound | GI50 [4] [nM] | RatioGI50 [8] | GI50 [13] [nM] |
| --- | --- | --- | --- | --- | --- | --- | --- | --- | --- | --- | --- | --- | --- | --- |
| 1.837 | 101 | 1.4 | 7.92 | 15 | 2 | 16235 | 1 | 0.917 | 383 |  | COc1cc2c(cc(C#N)n2Cc2cn[nH]c2)c(C)c1CN1CCC(Nc2ncnc3sc(CC(F)(F)F)cc23)CC1 | 180 | 23 | 4200 |
|  |  |  | 7.60 |  |  |  |  | 0.9 |  | > 90 | N#Cc1cc2cc(CN3CCC(Nc4ncnc5sc(CC(F)(F)F)cc45)CC3)ccc2n1CC(N)=O | 780 | 32 | 25000 |

Reference: ChEMBL document CHEMBL3779881, “Property Focused Structure-Based Optimization of Small Molecule Inhibitors of the Protein-Protein Interaction between Menin and Mixed Lineage Leukemia (MLL)” (J Med Chem, 2016)
